In assay [1] the test system is Rattus norvegicus. Description: Inhibition of rat adjuvant induced polyarthritis (AIP) at the dose of 10 mg/kg in the injected paw. In kind it is functional. A digest of the protocol: (§1)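 Rat adjuvant arthritis induced by M. tuberculosis in mineral oil into the left hindpaw on day 0. Dosed sc once daily for 28 days in sterile saline adjusted to pH 7.0. Change in paw volume of the injected and noninjected hindpaws measured on day 28 by mercury-displacement plethysmography, giving % inhibition versus the sc vehicle arthritic control.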

The test system of assay [2] is Rattus norvegicus. Kind of assay: Inhibition of rat adjuvant induced polyarthritis (AIP) at the dose of 30 mg/kg in the non-injected paw. Type of assay: functional. The method in brief:
as §1

For assay [3], the system named is Mus musculus. Description: Inhibition of antigen-induced polyarthritis (AIP) in mice at the dose of 5 mg/kg. Type of assay: functional. The method in brief: (§2)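 Murine antigen-induced arthritis: mice immunized with mBSA (with M. tuberculosis), boosted at 7 days, and challenged 14 days later with 200 μg mBSA in saline into the left rear stifle joint. Dosed sc (scruff; saline vehicle, pH 7.0) 5 of 7 days from day 0 to 28. H&E sagittal joint sections scored 1–5 each for inflammation, pannus, and cartilage/bone erosion, summed to a global score (max 20). One-way ANOVA versus vehicle.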

Assay [4] has as its system Rattus norvegicus. Description: Inhibition of rat adjuvant induced polyarthritis (AIP) at the dose of 5 mg/kg in the injected paw. Type of assay: functional. A digest of the protocol: as §1
In assay [5] the test system is Mus musculus. Description: Inhibition of delayed type hypersensitivity granuloma results at 100 mg/kg in wet weight. In kind it is functional. A digest of the protocol:
(§3)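 Groups of 10 female CF-1 mice (25 g) were sensitised sc over the inguinal lymph node with mBSA emulsion in Freund's incomplete adjuvant plus dextran. Two mBSA-soaked hydroxyapatite disks were implanted per mouse. Sc dosing ran daily from implantation to day 9, then granulomas were excised for wet and dry weights. Student's paired t test.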

For assay [6], the system named is Rattus norvegicus. Kind of assay: Inhibition of rat adjuvant induced polyarthritis (AIP) at the dose of 30 mg/kg in the injected paw. Type of assay: functional. The method in brief:
as §1

Assay [7] concerns Rattus norvegicus. Kind of assay: Inhibition of adjuvant-induced polyarthritis (AIP) in rats at the dose of 10 mg/kg in the non-injected paw.
The test system of assay [8] is Rattus norvegicus. Kind of assay: Inhibition of rat adjuvant induced polyarthritis (AIP) at the dose of 15 mg/kg in the non-injected paw. In kind it is functional. A digest of the protocol:
as §1

Assay [9] has as its system Mus musculus. Kind of assay: Inhibition of antigen-induced polyarthritis (AIP) in mice at the dose of 50 mg/kg. In kind it is functional. A digest of the protocol: as §2
Assay [10] has as its system Rattus norvegicus. Description: Inhibition of rat adjuvant induced polyarthritis (AIP) at the dose of 15 mg/kg in the injected paw. Type of assay: functional. A digest of the protocol: as §1
The test system of assay [11] is Mus musculus. Kind of assay: Inhibition of antigen-induced polyarthritis (AIP) in mice at the dose of 100 mg/kg. In kind it is functional. A digest of the protocol: as §2
The subject of assay [12] is Rattus norvegicus. Description: Inhibition of adjuvant-induced polyarthritis (AIP) in rats at the dose of 5 mg/kg in the non-injected paw.
Assay [13] deals with Mus musculus. Description: Inhibition of antigen-induced polyarthritis (AIP) in mice at the dose of 30 mg/kg. In kind it is functional. A digest of the protocol:
as §2

Assay [14] relates to Mus musculus. Description: Inhibition of antigen-induced polyarthritis (AIP) in mice at the dose of 200 mg/kg. Type of assay: functional. A digest of the protocol:
as §2

The test system of assay [15] is Mus musculus. Kind of assay: Inhibition of delayed type hypersensitivity granuloma results at 100 mg/kg in dry weight. Type of assay: functional. The method in brief:
as §3

For assay [16], the system named is Mus musculus. Description: Inhibition of antigen-induced polyarthritis (AIP) in mice at the dose of 15 mg/kg. Type of assay: functional. A digest of the protocol: as §2

The values that follow come from ChEMBL document CHEMBL1126664, “Pyrazoline bisphosphonate esters as novel antiinflammatory and antiarthritic agents” (1993).

SMILES strings stand for the structures.

For the compound `O=P(O)(O)C(Cl)(Cl)P(=O)(O)O` [CLODRONIC ACID], the inhibition in vivo at 10 mg/kg in the assay with Rattus norvegicus [1] was 38%; in the assay with Rattus norvegicus [7] it was 61%. The inhibition in vivo at 30 mg/kg came to 54% in the assay with Rattus norvegicus [2], 36% in the assay on Rattus norvegicus [6] and 46% with Mus musculus [13]. The values for the inhibition in vivo at 5 mg/kg in the assay with Mus musculus [3], in the assay on Rattus norvegicus [4] and in the assay with Rattus norvegicus [12] were 4%, 21% and 51%, respectively. The figures for the inhibition in vivo at 100 mg/kg in the assay on Mus musculus [5], with Mus musculus [11] and in the assay on Mus musculus [15] were 45%, 51% and 47%, respectively. In addition, the inhibition in vivo at 15 mg/kg with Rattus norvegicus [8] turned out to be 70%; in the assay with Rattus norvegicus [10], 33%; in the assay on Mus musculus [16] it was 46%. The compound further displayed an inhibition in vivo at 50 mg/kg in the assay on Mus musculus [9] of 46%. In the assay on Mus musculus [14], this compound had an inhibition in vivo at 200 mg/kg of 52%.
